Experimental data from ChEMBL document CHEMBL5608233, “Fluorescent Peptides Sequester Redox Copper to Mitigate Oxidative Stress, Amyloid Toxicity, and Neuroinflammation” (ACS Med Chem Lett, 2024).
Activity calls are given as the source filed them. The rule behind the calls is not given here. Residues, ends and D or L forms follow the SMILES beside them. *: point of attachment. X1 = CN(C)c1ccc2c3c(cccc13)C(=O)N(CCN*)C2=O

Assays:
[1] = tested on: SH-SY5Y; assay: Neuroprotective activity against amyloid beta 42 and Cu2+ induced toxicity in human SH-SY5Y cells assessed as increase in cell viability at 10 uM incubated for 24 hrs by MTT assay (reference value: 48 %); assay type: functional
Procedure, shortened: (§1)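 SH-SY5Y cells incubated 24 h with Aβ42 fibrils (10 μM) and peptide (10 μM), in the absence or presence of Cu2+ (10 μM). Viability by MTT.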

[2] = Antioxidant activity assessed as inhibition of Cu2+ induced ROS production by measuring decrease in fluorescence intensity in presence of Cu2+ and ascorbate at 10 uM measured after 10 mins by absorption spectroscopic analysis; assay type: functional
Procedure, shortened: (§2)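 Ascorbate added first. After 10 min, redox cycling triggered with Cu2+ alone or peptide–Cu2+ premixed in HEPES (50 mM, pH 7.4). Ascorbate consumption followed by absorbance at 265 nm over time.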

[3] = tested on: SH-SY5Y; assay: Neuroprotective activity against amyloid beta 42 induced toxicity in human SH-SY5Y cells assessed as increase in cell viability at 10 uM incubated for 24 hrs by MTT assay (reference value: 55 %); assay type: functional; procedure, shortened: as §1
[4] = Antiinflammatory activity in LPS-induced mouse N9 cells assessed as reduction in nitrite production at 10 uM incubated for 24 hrs by griess assay relative to control; assay type: functional; design: scale not given: the % may be the effect or the level left
Procedure, shortened: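 LPS (1 μg/mL)-stimulated N9 microglia treated with peptide at 10 μM. Nitric oxide quantified as nitrite in the medium by Griess assay. Nitrite in LPS-only cells set as 100%. n = 3, one-way ANOVA.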

[5] = Metal chelating activity assessed as compound-Zn2+ complex formation by measuring decrease in fluorescence intensity at 50 uM in presence of ZnCl2 by UV-Visible fluorescence spectroscopic analysis
Procedure, shortened: (§3)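 Peptide solution at 50 μM mixed 1:1 with Cu2+, Zn2+, Fe3+ or Al3+. NMI emission recorded at λex 450 nm, λem 550 nm, and drop in fluorescence used to indicate complexation. Separate titration with Cu2+ (0–100 μM) into 50 μM peptide used to assess stoichiometry.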

[6] = organism: Homo sapiens; assay: Binding affinity to Amyloid beta 16 (unknown origin) extracted from Escherichia coli BL21 assessed as increase in absorbance band by circular dichroism spectroscopic analysis
[7] = tested on: N9; assay: Antiinflammatory activity in LPS-induced mouse N9 cells assessed as reduction in ROS production at 10 uM incubated for 24 hrs by DCFDA staining based analysis; assay type: functional, cell-based
Procedure, shortened: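 N9 cells treated with LPS (1 μg/mL, 24 h) with or without peptide (10 μM, or a concentration series). ROS read with DCFDA fluorescence. n = 3, one-way ANOVA.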

[8] = Cytotoxicity against human SH-SY5Y cells assessed as cell viability at 100 uM incubated for 24 hrs by MTT assay relative to control; assay type: toxicity, cell-based; conditions: read-out: Activity
Procedure, shortened: (§4)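 SH-SY5Y cells exposed to peptide (10–100 μM) for 24 h. Viability by MTT.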

[9] = Metal chelating activity assessed as compound-Cu2+ complex formation measured after 2 mins in presence of CuCl2 by UV-Visible fluorescence spectroscopic analysis
[10] = Metal chelating activity assessed as compound-Fe3+ complex formation by measuring decrease in fluorescence intensity at 50 uM in presence of FeCl3 by UV-Visible fluorescence spectroscopic analysis; procedure, shortened: as §3
[11] = Cytotoxicity against mouse N9 cells at upto 50 uM incubated for 24 hrs by MTT assay; assay type: toxicity, cell-based; conditions: n9, 24 h
Procedure, shortened: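 N9 microglia given a concentration series of peptide. Viability assessed.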

[12] = target: Amyloid-beta precursor protein (Homo sapiens) (UniProt P05067); assay: Inhibition of Amyloid beta 42 (unknown origin) aggregation extracted from Escherichia coli BL21 assessed as decrease in amyloid beta fibril formation incubated for 48 hrs by atomic force microscopy
Chain of Amyloid-beta precursor protein (Homo sapiens) (P05067 whole entry): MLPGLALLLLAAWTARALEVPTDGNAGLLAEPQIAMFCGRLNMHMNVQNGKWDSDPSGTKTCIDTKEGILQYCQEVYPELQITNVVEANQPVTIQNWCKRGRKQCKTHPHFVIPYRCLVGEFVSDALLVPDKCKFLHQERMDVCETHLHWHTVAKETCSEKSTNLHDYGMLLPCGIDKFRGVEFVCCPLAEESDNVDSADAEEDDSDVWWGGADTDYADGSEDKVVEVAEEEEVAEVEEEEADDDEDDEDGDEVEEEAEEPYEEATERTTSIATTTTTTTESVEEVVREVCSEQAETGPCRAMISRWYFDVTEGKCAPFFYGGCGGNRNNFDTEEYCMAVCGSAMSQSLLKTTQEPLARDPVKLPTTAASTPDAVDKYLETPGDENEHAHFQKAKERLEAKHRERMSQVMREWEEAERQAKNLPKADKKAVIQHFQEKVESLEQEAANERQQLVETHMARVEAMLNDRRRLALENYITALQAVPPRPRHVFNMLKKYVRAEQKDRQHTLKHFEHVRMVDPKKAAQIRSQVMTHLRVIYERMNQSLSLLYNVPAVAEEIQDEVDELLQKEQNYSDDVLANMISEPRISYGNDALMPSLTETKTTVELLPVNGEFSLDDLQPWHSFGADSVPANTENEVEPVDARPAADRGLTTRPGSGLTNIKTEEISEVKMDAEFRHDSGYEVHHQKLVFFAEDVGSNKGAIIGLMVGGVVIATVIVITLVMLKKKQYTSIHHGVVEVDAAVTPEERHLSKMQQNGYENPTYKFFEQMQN

[13] = Metal chelating activity assessed as compound-Al3+ complex formation by measuring decrease in fluorescence intensity at 50 uM in presence of AlCl3 by UV-Visible fluorescence spectroscopic analysis; procedure, shortened: as §3
[14] = Metal chelating activity assessed as compound-Cu2+ complex formation at 50 uM in presence of CuCl2 by UV-Visible fluorescence spectroscopic analysis; procedure, shortened: as §3
[15] = organism: Homo sapiens; assay: Binding affinity to Amyloid beta 16 (unknown origin) extracted from Escherichia coli BL21 by measuring quenching effect incubated for 15 mins in presence of Cu2+ by fluorescence quenching analysis
[16] = target: Amyloid-beta precursor protein (Homo sapiens) (UniProt P05067); assay: Inhibition of Amyloid beta 42 (unknown origin) aggregation extracted from Escherichia coli BL21 assessed as decrease in Cu2+ induced amyloid beta fibril formation incubated for 48 hrs in presence of Cu2+ by atomic force microscopy
[17] = tested on: SH-SY5Y; assay: Cytotoxicity against human SH-SY5Y cells at 100 uM incubated for 24 hrs by MTT assay; assay type: toxicity, cell-based; procedure, shortened: as §4
[18] = target: Amyloid-beta precursor protein (Homo sapiens) (UniProt P05067); assay: Inhibition of Amyloid beta 42 (unknown origin) extracted from Escherichia coli BL21 induced ROS production assessed as decrease in fluorescence intensity at 10 uM incubated for 20 mins in presence of Cu2+ and ascorbate by absorption spectroscopic analysis
[19] = Metal chelating activity assessed as compound-Cu2+ complex formation by measuring quenching effect measured after 20 mins in presence of CuCl2 by fluorescence quenching analysis
[20] = Antioxidant activity assessed as inhibition of Cu2+ induced ROS production by measuring decrease in fluorescence intensity in presence of Cu2+ and ascorbate at 10 uM by absorption spectroscopic analysis; assay type: functional; procedure, shortened: as §2
[21] = Antioxidant activity assessed as inhibition of Cu2+ induced ROS production by measuring decrease in fluorescence intensity in presence of ascorbate and H2O2 at 10 uM measured after 20 mins by absorption spectroscopic analysis; assay type: functional
[22] = organism: Homo sapiens; assay: Binding affinity to Amyloid beta 16 (unknown origin) extracted from Escherichia coli BL21 assessed as maximal quenching in presence of Cu2+ by fluorescence quenching analysis
[23] = Antioxidant activity assessed as inhibition of Cu2+ induced ROS production by measuring decrease in fluorescence intensity in presence of stoichiometric ratio of 1:2 of Cu2+ and ascorbate at 10 uM measured after 10 mins by absorption spectroscopic analysis; assay type: functional
[24] = Metal chelating activity assessed as compound-Cu2+ complex formation by measuring decrease in fluorescence intensity at 25 uM in presence of CuCl2 by UV-Visible fluorescence spectroscopic analysis
[25] = Metal chelating activity assessed as compound-Al3+ complex formation by measuring decrease in fluorescence intensity at 25 uM in presence of AlCl3 by UV-Visible fluorescence spectroscopic analysis
[26] = Metal chelating activity assessed as compound-Fe3+ complex formation by measuring decrease in fluorescence intensity at 25 uM in presence of FeCl3 by UV-Visible fluorescence spectroscopic analysis
[27] = Antioxidant activity assessed as inhibition of Cu2+ induced ROS production by measuring decrease in fluorescence intensity in presence of stoichiometric ratio of 1:1 of Cu2+ and ascorbate at 10 uM measured after 10 mins by absorption spectroscopic analysis; assay type: functional

Row | SMILES | Activity [1] [%] | Activity [2] | Activity [3] [%] | Activity [4] [%] | Activity [6] | Activity [7] | viability at 24 h, 100 µM [8] [%] | Activity [9] | Activity [10] | Activity [11] | inhibition [12] | Activity [13] | Activity [14] | inhibition [16] | Activity [17] | Activity [21] | also measured
1 | CN(C)c1ccc2c3c(cccc13)C(=O)N(CCNC(=O)[C@H](CCC(N)=O)NC(=O)[C@H](CCCCN)NC(=O)[C@H](Cc1c[nH]cn1)NC(=O)[C@@H](Cc1c[nH]cn1)NC(=O)CN)C2=O | 92 | Active | ~80 | 56 | Active | Active | > 90 | Active | inactive | Non-Toxic | Active | inactive | Active | Active | Non-Toxic |  | Activity [5]: inactive; Activity [15]: Active
2 | CN(C)c1ccc2c3c(cccc13)C(=O)N(CCNC(=O)[C@H](CCC(N)=O)NC(=O)[C@H](CCCCN)NC(=O)[C@H](Cc1c[nH]cn1)NC(=O)CN)C2=O (H-GHKQ-X1) |  |  |  |  |  |  |  |  |  |  | Active |  |  | Active |  |  | inhibition [18]: Active
3 | CN(C)c1ccc2c3c(cccc13)C(=O)N(CCNC(=O)[C@H](CCC(N)=O)NC(=O)[C@H](CCCCN)NC(=O)[C@@H](N)Cc1c[nH]cn1)C2=O | 82 |  | ~80 | 85 | Active | Active | > 90 | Active | inactive | Non-Toxic | Active | inactive | Active | Active | Non-Toxic | Active | Activity [19]: Active; Activity [20]: Active
4 | CN(C)c1ccc2c3c(cccc13)C(=O)N(CCNC(=O)[C@H](CCC(N)=O)NC(=O)[C@H](CCCCN)NC(=O)[C@H](Cc1c[nH]cn1)NC(=O)CNC(=O)CN)C2=O (H-GGHKQ-X1) | 85 | Active | ~80 | 70 | inactive | Active | > 90 | Active |  | Non-Toxic | inactive |  |  | inactive | Non-Toxic | inactive | Activity [22]: 65%; Activity [23]: inactive; Activity [24]: Active; Activity [25]: inactive; Activity [26]: inactive; Activity [27]: inactive
5 | CN(C)c1ccc2c3c(cccc13)C(=O)N(CCNC(=O)[C@@H](N)CCC(N)=O)C2=O |  |  |  |  |  |  |  |  |  |  | Active |  |  | inactive |  |  | 
6 | NCCCC[C@H](NC(=O)[C@H](Cc1cnc[nH]1)NC(=O)CN)C(=O)O (H-Gly-His-Lys-OH) |  |  |  |  |  |  |  |  |  |  | inactive |  |  | inactive |  |  | 
